A short description of data set [1]: Inhibition of CutC in Escherichia coli MS 200-1 assessed as reduction in d9-TMA formation using d9-choline chloride as substrate incubated for 4 hrs under anaerobic condition by LC-MS-MS analysis.
For data set [2], the target named is T1, Choline trimethylamine-lyase (Desulfovibrio alaskensis) (UniProt Q30W70).
T1 sequence (whole entry): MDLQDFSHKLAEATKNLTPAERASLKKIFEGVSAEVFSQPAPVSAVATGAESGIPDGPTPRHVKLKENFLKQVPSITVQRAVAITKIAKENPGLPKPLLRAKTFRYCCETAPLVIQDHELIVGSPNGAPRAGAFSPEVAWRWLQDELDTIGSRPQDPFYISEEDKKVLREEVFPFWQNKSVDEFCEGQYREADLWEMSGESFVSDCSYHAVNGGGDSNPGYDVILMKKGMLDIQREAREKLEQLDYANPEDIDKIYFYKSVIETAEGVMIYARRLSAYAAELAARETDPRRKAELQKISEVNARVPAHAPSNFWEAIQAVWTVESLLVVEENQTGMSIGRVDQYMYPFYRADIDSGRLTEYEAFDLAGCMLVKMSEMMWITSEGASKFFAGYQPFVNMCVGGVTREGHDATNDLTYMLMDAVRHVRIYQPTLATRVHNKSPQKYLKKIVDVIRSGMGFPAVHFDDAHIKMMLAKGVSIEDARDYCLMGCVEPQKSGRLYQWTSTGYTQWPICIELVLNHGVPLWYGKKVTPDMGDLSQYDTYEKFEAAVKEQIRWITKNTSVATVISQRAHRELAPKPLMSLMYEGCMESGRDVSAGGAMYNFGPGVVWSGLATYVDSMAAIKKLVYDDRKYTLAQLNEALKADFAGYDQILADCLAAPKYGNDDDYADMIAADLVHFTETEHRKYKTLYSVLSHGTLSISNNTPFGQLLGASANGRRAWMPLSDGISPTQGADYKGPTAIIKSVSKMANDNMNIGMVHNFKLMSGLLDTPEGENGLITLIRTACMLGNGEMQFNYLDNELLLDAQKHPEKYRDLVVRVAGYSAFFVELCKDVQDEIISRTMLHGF
Kind of data set: (§1) Inhibition of N-terminal His6-tagged Desulfovibrio desulfuricans G20 CutC encoding 52 residues assessed as reduction in acetaldehyde using choline as substrate in presence of NADH-dependent yeast alcohol dehydrogenase by UV-Vis absorbance based assay.

The target in data set [3] is T2, Choline trimethylamine-lyase (Desulfovibrio alaskensis, UniProt Q30W70).
T2 sequence (Q30W70 whole entry): T1 sequence (whole entry)
The data set is described as §1.

The nature of data set [4]: (§2) Binding affinity to CutC (unknown origin) by CM5 sensor chip immobilization based surface plasmon resonance analysis. On the set-up: species or system Bacteria.
The test system of data set [5] is Bacteria. The description is as §2.
For data set [6], the system named is Bacteria. Briefly: Non-competitive inhibition of CutC (unknown origin) assessed as reduction in Vmax with constant Km using choline as substrate at 5 uM by Lineweaver-Burk plot based Michelis-Menten analysis. The procedure, abridged: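 D. desulfuricans G20 CutC (20 μM) activated by CutD (40 μM) with dithionite (150 μM) and SAM (200 μM), anaerobic, in 50 mM potassium phosphate pH 8.0 with 50 mM KCl for 1 h, then diluted 20-fold. Coupled to yeast ADH (0.4 μM) with NADH (200 μM). Choline varied, inhibitor absent or at 5 μM. A340 read every 20 s for 10 min. Kinetics by Michaelis–Menten and Lineweaver–Burk plots, n = 3.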

The nature of data set [7]: Inhibition of CutC (unknown origin) in human feces assessed as reduction in TMA production using choline as substrate by LC-MS/MS analysis. It is filed as tissue-based, Bacteria.
Data set [8] can be described thus: Metabolic stability in human intestinal S9 fraction assessed as parent compound remaining at 33 uM incubated for 2 hrs by LC/MS/MS analysis. The settings on record: read-out: Stabilty. It is filed as ADME, subcellular, Intestine. The procedure, abridged: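 Mixed-gender human intestinal S9 (4 mg mL−1 stock) in 100 mM potassium phosphate pH 7.4 with NADPH cofactor, 6 mM MgCl2 and 1 mM EDTA. Compound at 33 μM final, in triplicate, 2 h at 37 °C. No-cofactor negative control. Supernatant diluted and percent intact compound quantified by LC-MS/MS.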

A further data set deals with Escherichia coli. Briefly: Effect on d9-choline uptake in Escherichia coli MS 200-1 at 50 uM incubated for 15 mins by LC-MS/MS analysis. It is filed as functional.
Data set [9] deals with Bacteria. Kind of data set: Binding affinity to CutD (unknown origin) by CM5 sensor chip immobilization based surface plasmon resonance analysis.
The subject of the next data set is Saccharomyces cerevisiae. Briefly: Effect on alcohol dehydrogenase activity in yeast at 5 to 50 uM in presence of NADH by colorimetric assay. The settings on record: dose 5-50 µM.

Structures are written as SMILES. Activity calls are given as the source filed them. The calls are words filed in the database; no cut-off is given here.

For `O=C(NC1CC1)C1CCN(Cc2nc3cc(F)ccc3o2)CC1`, the concentration giving a half-maximal response (EC50) in [1] amounted to 5.4 µM; in [7], 38 µM. Also, the inhibition result in data set [2] is “Dose-dependent effect”. The 50% inhibitory concentration (IC50) in [3] was 2.4 µM. Further, in data set [4], the affinity, expressed as Kd, was 4.05 µM. Also, the Activity result in the data set on Bacteria [5] is “Dose-dependent effect”. Besides, the inhibition entry in the data set on Bacteria [6] was “Active”. Also, the remaining at 2 h, 33 µM in data set [8] was above 90%. In addition, the outcome with Escherichia coli and in the data set with Saccharomyces cerevisiae was inactive. Further, the result in the data set on Bacteria [9] was Active.

For the compound `O=C(CCc1ccccc1OC(F)(F)F)NC1CCCCNC1=O` (stereo unspecified), in [1], the EC50 was above 1000 µM. For the same compound, the half-inhibitory concentration (IC50) in [3] was above 500 µM. Besides, the remaining at 2 h, 33 µM in data set [8] is above 90%.

With `Cc1cccc(NC2CCN(C(=O)Nc3cn[nH]c3)CC2)n1`, in data set [1], the EC50 stood at 143 µM. The concentration for half-maximal inhibition (IC50) in data set [3] amounted to 85 µM. Also, the remaining at 2 h, 33 µM in [8] was above 90%.

For the compound `CC(C)Nc1cccc(C(=O)NCCCN2CCC(O)CC2)c1`, in data set [1], the EC50 came to 376 µM. For the same compound, the 50% inhibitory concentration (IC50) in data set [3] worked out at 210 µM. For the same compound, in [8], the remaining at 2 h, 33 µM is above 90%.

For the compound `CC(O)CNC(=O)NC1CCN(Cc2ccccn2)CC1` (stereo unspecified), in data set [1], the half-maximal effective concentration (EC50) is 87 µM. Further, in data set [3], the IC50 worked out at 73 µM. Moreover, the remaining at 2 h, 33 µM in [8] was above 90%.

For the compound `CN1CC=C[C@H](O)C1`, the values for the concentration giving a half-maximal response (EC50) in data set [1] and in data set [7] were 11 µM and 83.9 µM, respectively.

With `C[N+](C)(C)CC=O` [BETAINE ALDEHYDE], the half-inhibitory concentration (IC50) in [3] was 26 µM.

`O=C(Nc1ccc(N2CCOCC2)nc1)NC1CCCCNC1=O` (stereo unspecified): the EC50 in data set [1] amounted to 298 µM. The concentration for half-maximal inhibition (IC50) in data set [3] was determined as 167 µM. Further, in data set [8], the remaining at 2 h, 33 µM is above 90%.

For `COc1cc(CCNC(=O)NC2CCCCC2CO)ccc1F` (stereo unspecified), the EC50 in data set [1] is 409 µM. In data set [3], the IC50 came out at 212 µM. The remaining at 2 h, 33 µM in data set [8] was above 90%.

`O=C(NC1CCCCC1CO)c1cc(F)cc2[nH]cnc12` (stereo unspecified): the concentration giving a half-maximal response (EC50) in data set [1] was above 1000 µM. Also, the IC50 in data set [3] is above 500 µM. The remaining at 2 h, 33 µM in data set [8] was above 90%.

`O=S(=O)(NCC1CCCC1O)c1ccc2cn[nH]c2c1` (stereo unspecified): the concentration for a half-maximal effect (EC50) in data set [1] turned out to be 488 µM. The concentration for half-maximal inhibition (IC50) in data set [3] came out at 301 µM. Also, the remaining at 2 h, 33 µM in data set [8] was above 90%.

`Cc1cc(C(=O)NC2CCNCC2)no1`: in data set [1], the half-maximal effective concentration (EC50) was above 1000 µM. In addition, the IC50 in data set [3] is above 500 µM. Also, the remaining at 2 h, 33 µM in data set [8] is above 90%.

As to `CN1CCC(NC(=O)NCCNc2ccccn2)CC1`, the 50% effective concentration (EC50) in data set [1] was found to be 354 µM. The IC50 in [3] was 199 µM. The remaining at 2 h, 33 µM in data set [8] was above 90%.

Take `Cn1c(N)nc2c(ncn2[C@@H]2O[C@H](CO)[C@@H](O)[C@H]2O)c1=O`: in [1], the EC50 was determined as 175 µM. The half-inhibitory concentration (IC50) in [3] was determined as 110 µM. Besides, the remaining at 2 h, 33 µM in data set [8] is above 90%.

Turning to `Cc1ccc(-n2nc(NC3CCN(C(N)=O)CC3)cc2C)cc1`, the EC50 in data set [1] is above 1000 µM. Also, the concentration for half-maximal inhibition (IC50) in [3] is above 500 µM. Moreover, the remaining at 2 h, 33 µM in [8] is above 90%.

As for `O=C1NCCCCC1NC(=O)N1CCCc2cc(F)ccc21` (stereo unspecified), the EC50 in data set [1] was above 1000 µM. Further, the IC50 in data set [3] was above 500 µM. Moreover, the remaining at 2 h, 33 µM in [8] was above 90%.

As to `O=C(NCc1nc(-c2ccccc2)n[nH]1)NC1CCC(O)CC1` (stereo unspecified), in data set [1], the EC50 was determined as 79 µM. Also, the 50% inhibitory concentration (IC50) in data set [3] came out at 49 µM. In addition, the remaining at 2 h, 33 µM in data set [8] was above 90%.

Values taken from ChEMBL document CHEMBL4715687, “A benzoxazole derivative as an inhibitor of anaerobic choline metabolism by human gut microbiota” (RSC Med Chem, 2020).
